# PubChem BioAssay AID488910 (Broad Institute, 2010)
# The campaign covered roughly 20,000 compounds. About 25 (0.1%) were called active. The entries come from a sample that favours actives as a whole. A number with no mark means an inactive call.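 The calls were made as follows: active = mean replicate protection from cytokine-induced ATP loss at least 50% and at least 75% of replicates each reaching 50%; inconclusive = meets only one of the two criteria, mean or replicate share; inactive = fails both the mean and replicate share criteria.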
# Test: protection of INS-1E cells from cytokine death, primary screen, ATP luminescence, single point (AID 488910)
# Conditions: INS-1E cytokine-induced death, 48 h, at 10 µM, stronger effect = higher value, normalised: neutral wells 0, positive control 100
# In short: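 Assay system: INS-1E rat cells / Quantity: 8000 cells per well / Medium: RPMI without phenol red, 5% FBS / Probe or stimulus: three-cytokine cocktail (IFN-γ, TNF-α, IL-1β) / Dosing: one compound concentration, pin transfer / Timing: 48 h co-treatment, 10 min post-lysis read / Technique: CellTiter-Glo luminescence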
row,SMILES,protection from cytokine-induced ATP loss [%]
1,Cc1noc(C)c1S(=O)(=O)Nc1ccc2c(c1)C(=O)N([C@@H](C)CO)C[C@@H](C)[C@H](CN(C)Cc1ccc(-c3ccccc3)cc1)O2,-8.15
2,C[C@@H]1CN([C@@H](C)CO)C(=O)c2cc(NC(=O)Nc3cccc4ccccc34)ccc2O[C@@H]1CN(C)C(=O)Nc1cccc2ccccc12,-6.66
3,COC(=O)CCCCCCC(=O)N/N=C/c1cccc(Br)c1,21.3
4,Cc1ccc(S(=O)(=O)N(C)C[C@@H]2Oc3c(NS(=O)(=O)c4ccc(F)cc4)cccc3C(=O)N([C@@H](C)CO)C[C@H]2C)cc1,15.4
5,C[C@@H]1CN([C@@H](C)CO)C(=O)Cc2cc(NC(=O)Nc3ccc(F)cc3)ccc2O[C@@H]1CN(C)S(=O)(=O)c1ccccc1,13.1
6,C[C@H](CO)N1C[C@H](C)[C@H](CN(C)Cc2ccccc2)Oc2ccc(NC(=O)CCCCCC(=O)Nc3ccccc3N)cc2C1=O,-0.781
7,COc1ccc(NC(=O)N(C)C[C@@H]2Oc3ccc(NC(=O)Nc4ccccc4)cc3CC(=O)N([C@H](C)CO)C[C@@H]2C)cc1,9.6
8,Cc1ccc(S(=O)(=O)N(C)C[C@@H]2Oc3c(NC(=O)c4ccncc4)cccc3C(=O)N([C@@H](C)CO)C[C@@H]2C)cc1,11.7
9,COc1cc(Br)cc(/C=N/NC(=O)c2ccccn2)c1O,-83.9
10,C[C@@H]1CN([C@H](C)CO)C(=O)Cc2cc(NC(=O)Nc3cccc4ccccc34)ccc2O[C@@H]1CN(C)Cc1ccc(C(F)(F)F)cc1,-18.8
11,COc1ccc(NC(=O)Nc2ccc3c(c2)C(=O)N([C@H](C)CO)C[C@H](C)[C@@H](CN(C)C(=O)Nc2ccc4c(c2)OCO4)O3)cc1,3.11
12,Cc1ccc(S(=O)(=O)N(C)C[C@@H]2Oc3ccc(N(C)C)cc3C(=O)N([C@@H](C)CO)C[C@H]2C)cc1,-1.09
13,C[C@@H]1CCCCO[C@H](CN(C)S(=O)(=O)c2ccccc2)[C@@H](C)CN([C@H](C)CO)C(=O)c2cc(NC(=O)Nc3ccc(F)cc3)ccc2O1,-6.46
14,C[C@@H]1CN([C@@H](C)CO)C(=O)c2cccc(NS(=O)(=O)c3ccc(F)cc3)c2O[C@H]1CN(C)S(=O)(=O)c1cccs1,2.23
15,Cc1noc(C)c1NC(=O)Nc1ccc2c(c1)C(=O)N([C@@H](C)CO)C[C@H](C)[C@H](CN(C)Cc1ccc(-c3ccccc3)cc1)O2,-3.13
16,C[C@@H]1CN([C@@H](C)CO)C(=O)c2cc(NC(=O)CCCN(C)C)ccc2O[C@H]1CN(C)Cc1ccccc1,-3.08
17,Cc1ccc(S(=O)(=O)Nc2ccc3c(c2)C(=O)N([C@H](C)CO)C[C@H](C)[C@@H](CN(C)C(=O)Nc2ccc4c(c2)OCO4)OCCCC[C@@H](C)O3)cc1,-3.08
18,C[C@H]1CN([C@@H](C)CO)C(=O)c2cccc(NC(=O)NC3CCCCC3)c2O[C@H]1CN(C)CC1CCCCC1,-14.4
19,Cc1noc(C)c1NC(=O)Nc1ccc2c(c1)C(=O)N([C@H](C)CO)C[C@@H](C)[C@H](CN(C)Cc1ccncc1)O2,3.35

row,SMILES,protection from cytokine-induced ATP loss [%]
1,C[C@@H]1CN([C@@H](C)CO)C(=O)c2cccc(NC(=O)C3CC3)c2O[C@@H]1CN(C)C,3.84
2,Cc1ccc(S(=O)(=O)Nc2cccc3c2O[C@@H](CN(C)S(=O)(=O)c2cccs2)[C@@H](C)CN([C@@H](C)CO)C3=O)cc1,-0.391
3,COc1ccc(NC(=O)N(C)C[C@H]2Oc3ccc(NC(=O)NC(C)C)cc3CC(=O)N([C@H](C)CO)C[C@H]2C)cc1,14
4,C[C@@H]1CN([C@H](C)CO)C(=O)c2cc(NS(=O)(=O)c3ccccc3)ccc2O[C@H]1CN(C)S(=O)(=O)c1ccc(Cl)cc1,-7.86
5,COc1ccc(NC(=O)N(C)C[C@@H]2Oc3c(NS(C)(=O)=O)cccc3C(=O)N([C@H](C)CO)C[C@H]2C)cc1,3.08
6,C[C@H]1CN([C@@H](C)CO)C(=O)Cc2cc(NC(=O)Nc3ccc(C(F)(F)F)cc3)ccc2O[C@@H]1CN(C)S(=O)(=O)c1ccc(Cl)cc1,-4.37
7,COC(=O)CCCCCCC(=O)N/N=C/c1ccc(O)c(OC)c1,9.74
8,Cc1ccc(S(=O)(=O)Nc2ccc3c(c2)C(=O)N([C@H](C)CO)C[C@H](C)[C@H](CN(C)Cc2ccc(C(=O)Nc4ccccc4N)cc2)OCCCC[C@@H](C)O3)cc1,1.83
9,COc1ccc(NC(=O)Nc2ccc3c(c2)CC(=O)N([C@@H](C)CO)C[C@H](C)[C@@H](CN(C)S(=O)(=O)c2cn(C)cn2)O3)cc1,14.9
10,C[C@@H]1CN([C@@H](C)CO)C(=O)c2cccc(NC(=O)Nc3ccc(F)cc3)c2O[C@@H]1CN(C)C(=O)Nc1ccccc1,7.56
11,C[C@@H]1CN([C@@H](C)CO)C(=O)c2cccc(NC(=O)C3CC3)c2O[C@@H]1CN(C)Cc1ccccc1,1.55
12,O=C(O)CCCCCC(=O)N/N=C/c1ccco1,17.1
13,Cc1noc(C)c1S(=O)(=O)Nc1ccc2c(c1)CC(=O)N([C@H](C)CO)C[C@H](C)[C@H](CN(C)S(=O)(=O)c1cn(C)cn1)O2,15.3
14,C[C@@H]1CN([C@@H](C)CO)C(=O)c2cc(NC(=O)C3CCCCC3)ccc2O[C@@H]1CN(C)Cc1ccc(C(=O)O)cc1,3.82
15,Cc1ccc(S(=O)(=O)Nc2ccc3c(c2)C(=O)N([C@H](C)CO)C[C@H](C)[C@@H](CN(C)C(=O)NC(C)C)OCCCC[C@@H](C)O3)cc1,12.2
16,C[C@H]1CN([C@@H](C)CO)C(=O)c2cccc(NC(=O)C3CCOCC3)c2O[C@H]1CN(C)S(C)(=O)=O,10.3
17,C[C@@H]1CN([C@H](C)CO)C(=O)Cc2cc(NC(=O)C3CCCCC3)ccc2O[C@@H]1CN(C)Cc1ccc(C(F)(F)F)cc1,-23.1
18,Cc1ccc(S(=O)(=O)Nc2ccc3c(c2)C(=O)N([C@@H](C)CO)C[C@@H](C)[C@H](CN(C)Cc2ccc(C(=O)O)cc2)O3)cc1,3.07
19,Cc1noc(C)c1S(=O)(=O)N(C)C[C@@H]1Oc2c(NS(=O)(=O)c3cn(C)cn3)cccc2C(=O)N([C@@H](C)CO)C[C@H]1C,4.74

row,SMILES,protection from cytokine-induced ATP loss [%]
1,C[C@@H]1CN([C@@H](C)CO)C(=O)c2cccc(NS(=O)(=O)c3cccs3)c2O[C@@H]1CN(C)CC1CC1,-3.04
2,COc1cc(/C=N/NC(=O)CCCCCCC(=O)Nc2ccccc2O)ccc1O,-6.33
3,C[C@@H]1CN([C@@H](C)CO)C(=O)c2cc(NC(=O)Cn3cnnn3)ccc2O[C@H]1CN(C)Cc1ccc(C(F)(F)F)cc1,-4.67
4,COc1ccc(NC(=O)N(C)C[C@@H]2Oc3c(NS(=O)(=O)c4ccc(OC)cc4)cccc3C(=O)N([C@H](C)CO)C[C@@H]2C)cc1,8.49
5,CC(C)NC(=O)Nc1ccc2c(c1)C(=O)N([C@@H](C)CO)C[C@@H](C)[C@H](CN(C)Cc1ccc(-c3ccccc3)cc1)O2,-8.83
6,C[C@@H]1CN([C@@H](C)CO)C(=O)Cc2cc(NC(=O)C3CCCCC3)ccc2O[C@@H]1CN(C)C(=O)Nc1ccc(C(F)(F)F)cc1,-12.7
7,C[C@@H]1CN([C@H](C)CO)C(=O)c2cccc(NC(=O)CCCCCC(=O)Nc3ccccc3N)c2O[C@H]1CN(C)CC1CCCCC1,4.11
8,C[C@@H]1CN([C@@H](C)CO)C(=O)c2cccc(NS(=O)(=O)c3ccc(Cl)cc3)c2O[C@@H]1CN(C)Cc1ccccc1,-3.08
9,COc1ccc(S(=O)(=O)Nc2ccc3c(c2)C(=O)N([C@H](C)CO)C[C@@H](C)[C@H](CN(C)S(=O)(=O)c2ccc(C)cc2)O3)cc1,-13.4
10,C[C@@H]1CN([C@H](C)CO)C(=O)c2cccc(NS(=O)(=O)c3ccc(Cl)cc3)c2O[C@H]1CN(C)Cc1ccc(C(F)(F)F)cc1,6.19
11,C[C@@H]1CCCCO[C@H](CN(C)CC2CC2)[C@@H](C)CN([C@H](C)CO)C(=O)c2cc(NC(=O)Cc3ccccc3)ccc2O1,-0.194
12,C[C@@H]1CCCCO[C@H](CN(C)Cc2ccccc2)[C@@H](C)CN([C@H](C)CO)C(=O)c2cc(NC(=O)Cc3ccccc3)ccc2O1,-13
13,C[C@H]1CN([C@@H](C)CO)C(=O)c2cccc(NC(=O)Nc3ccccc3)c2O[C@H]1CN(C)C(=O)Nc1cccc2ccccc12,6.53
14,C[C@H]1CN([C@@H](C)CO)C(=O)c2cccc(NC(=O)c3ccncc3)c2O[C@@H]1CN(C)C,7.37
15,COc1ccc(NC(=O)Nc2ccc3c(c2)C(=O)N([C@@H](C)CO)C[C@@H](C)[C@H](CN(C)Cc2ccc(Cl)c(Cl)c2)O3)cc1,-22.1
16,C[C@H](CO)N1C[C@H](C)[C@H](CN(C)Cc2ccc3c(c2)OCO3)Oc2c(NC(=O)NC3CCCCC3)cccc2C1=O,-16.1
17,C[C@@H]1CN([C@@H](C)CO)C(=O)c2cccc(NC(=O)Nc3ccccc3)c2O[C@H]1CN(C)Cc1ccccc1,-11.7
18,Cc1noc(C)c1NC(=O)Nc1ccc2c(c1)C(=O)N([C@@H](C)CO)C[C@H](C)[C@@H](CN(C)C(=O)Nc1ccccc1)O2,-2.87
